Laboratory results taken from ChEMBL document CHEMBL4354876, “A Selective Modulator of Peroxisome Proliferator-Activated Receptor γ with an Unprecedented Binding Mode” (J Med Chem, 2020).
The source made the active and inactive calls. The calls are words filed in the database; no cut-off is given here.

How the values were obtained:
[1] = biological target: T1, Peroxisome proliferator-activated receptor delta (Homo sapiens, UniProt Q03181); experiment: Partial agonist activity at Gal4-fused PPARdelta LBD (unknown origin) expressed in HEK293T cells after 14 to 16 hrs by dual-Glo luciferase assay; type: cell-based
T1 sequence (Q03181 whole entry): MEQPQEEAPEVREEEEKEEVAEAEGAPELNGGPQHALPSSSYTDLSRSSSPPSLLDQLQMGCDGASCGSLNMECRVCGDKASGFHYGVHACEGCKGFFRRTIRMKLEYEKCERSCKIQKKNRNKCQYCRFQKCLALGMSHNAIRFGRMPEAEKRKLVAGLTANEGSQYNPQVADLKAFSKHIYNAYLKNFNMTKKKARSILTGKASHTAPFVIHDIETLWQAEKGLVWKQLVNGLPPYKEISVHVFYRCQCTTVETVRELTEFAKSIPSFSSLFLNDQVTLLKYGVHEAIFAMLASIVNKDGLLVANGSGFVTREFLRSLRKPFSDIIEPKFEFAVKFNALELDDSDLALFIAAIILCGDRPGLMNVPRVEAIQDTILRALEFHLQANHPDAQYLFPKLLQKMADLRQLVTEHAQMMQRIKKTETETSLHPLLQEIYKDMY
In short: (§1)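 Gal4 hybrid reporter assay in transiently transfected HEK293T cells. Constructs fuse the yeast Gal4 DNA-binding domain to the human receptor LBD. Firefly luciferase is the reporter. Constitutive renilla luciferase monitors transfection efficiency and toxicity. EC50 and maximal relative activation are reported as mean±S.E.M., n≥3.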

[2] = biological target: T2, Peroxisome proliferator-activated receptor alpha (Homo sapiens, UniProt Q07869); experiment: Partial agonist activity at Gal4-fused PPARalpha LBD (unknown origin) expressed in HEK293T cells after 14 to 16 hrs by dual-Glo luciferase assay; type: cell-based; in short: as §1
T2 sequence (Q07869 whole entry): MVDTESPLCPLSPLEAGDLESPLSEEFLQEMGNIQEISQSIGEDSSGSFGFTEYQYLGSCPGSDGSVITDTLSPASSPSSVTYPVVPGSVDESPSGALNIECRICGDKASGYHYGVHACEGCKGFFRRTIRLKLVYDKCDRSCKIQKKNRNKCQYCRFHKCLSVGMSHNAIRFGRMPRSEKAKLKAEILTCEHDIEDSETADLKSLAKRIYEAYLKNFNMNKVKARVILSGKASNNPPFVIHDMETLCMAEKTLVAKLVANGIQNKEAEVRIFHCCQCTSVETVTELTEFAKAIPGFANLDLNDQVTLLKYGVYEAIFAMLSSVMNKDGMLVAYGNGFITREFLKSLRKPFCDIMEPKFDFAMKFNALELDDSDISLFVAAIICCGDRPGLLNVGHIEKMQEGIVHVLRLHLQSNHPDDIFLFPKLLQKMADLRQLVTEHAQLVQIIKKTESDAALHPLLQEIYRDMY

[3] = biological target: T3, Peroxisome proliferator-activated receptor alpha (Homo sapiens) (UniProt Q07869); experiment: Partial agonist activity at Gal4-fused PPARalpha LBD (unknown origin) expressed in HEK293T cells after 14 to 16 hrs by dual-Glo luciferase assay relative to GW7647; type: cell-based; in short: as §1
T3 sequence (whole entry): T2 sequence (Q07869 whole entry)

[4] = biological target: T4, Peroxisome proliferator-activated receptor gamma (Homo sapiens, UniProt P37231); experiment: Partial agonist activity at Gal4-fused PPARgamma LBD (unknown origin) expressed in HEK293T cells after 14 to 16 hrs by dual-Glo luciferase assay; type: cell-based; in short: as §1
T4 sequence (P37231 whole entry): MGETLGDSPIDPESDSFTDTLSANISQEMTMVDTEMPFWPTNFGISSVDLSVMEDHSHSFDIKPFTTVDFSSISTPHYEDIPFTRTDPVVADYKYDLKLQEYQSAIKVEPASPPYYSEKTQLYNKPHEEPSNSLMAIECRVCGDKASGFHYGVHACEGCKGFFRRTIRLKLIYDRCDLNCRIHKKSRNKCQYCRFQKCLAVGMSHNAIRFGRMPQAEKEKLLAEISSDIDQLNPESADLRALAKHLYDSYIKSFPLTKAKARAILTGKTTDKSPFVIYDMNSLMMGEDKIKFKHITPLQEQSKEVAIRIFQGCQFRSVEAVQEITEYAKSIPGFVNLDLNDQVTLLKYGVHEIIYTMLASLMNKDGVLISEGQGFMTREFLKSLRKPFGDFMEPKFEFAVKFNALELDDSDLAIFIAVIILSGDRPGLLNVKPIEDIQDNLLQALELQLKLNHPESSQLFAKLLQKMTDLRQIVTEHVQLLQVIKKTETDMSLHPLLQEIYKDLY

[5] = biological target: T5, Peroxisome proliferator-activated receptor gamma (Homo sapiens) (UniProt P37231); experiment: Partial agonist activity at Gal4-fused PPARgamma LBD (unknown origin) expressed in HEK293T cells after 14 to 16 hrs by dual-Glo luciferase assay relative to pioglitazone; type: cell-based; in short: as §1
T5 sequence (whole entry): T4 sequence (P37231 whole entry)

[6] = biological target: T6, Peroxisome proliferator-activated receptor delta (Homo sapiens) (UniProt Q03181); experiment: Partial agonist activity at Gal4-fused PPARdelta LBD (unknown origin) expressed in HEK293T cells after 14 to 16 hrs by dual-Glo luciferase assay relative to L165041; type: cell-based; in short: as §1
T6 sequence (whole entry): T1 sequence (Q03181 whole entry)

[7] = biological target: Retinoic acid receptor (Homo sapiens) (UniProt P13631+P10826+P10276); experiment: Agonist activity at RAR (unknown origin) at 10 uM; type: protein assay
[8] = biological target: Liver X receptor (Homo sapiens) (UniProt Q13133+P55055); experiment: Agonist activity at LXR (unknown origin) at 10 uM; type: protein assay
[9] = biological target: T7, Bile acid receptor (Homo sapiens) (UniProt Q96RI1); experiment: Agonist activity at FXR (unknown origin) at 10 uM
T7 sequence (whole entry): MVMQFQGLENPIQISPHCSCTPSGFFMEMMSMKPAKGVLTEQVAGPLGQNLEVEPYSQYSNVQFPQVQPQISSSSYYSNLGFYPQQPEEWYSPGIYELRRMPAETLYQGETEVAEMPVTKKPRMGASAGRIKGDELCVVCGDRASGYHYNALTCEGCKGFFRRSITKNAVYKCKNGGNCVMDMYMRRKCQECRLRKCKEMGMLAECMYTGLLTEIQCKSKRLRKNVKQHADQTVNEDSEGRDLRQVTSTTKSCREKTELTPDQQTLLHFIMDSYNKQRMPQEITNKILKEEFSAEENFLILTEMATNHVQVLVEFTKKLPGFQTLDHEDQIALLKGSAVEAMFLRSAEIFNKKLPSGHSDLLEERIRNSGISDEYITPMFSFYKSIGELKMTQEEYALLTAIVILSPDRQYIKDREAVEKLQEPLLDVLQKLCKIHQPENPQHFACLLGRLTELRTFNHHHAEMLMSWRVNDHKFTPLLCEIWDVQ

[10] = biological target: Retinoid X receptor (Homo sapiens) (UniProt P28702+P48443+P19793); experiment: Agonist activity at RXR (unknown origin) at 10 uM; type: protein assay
[11] = Stability in Sprague-Dawley rat liver microsomes assessed as parent compound remaining at 10 uM after 60 mins by HPLC analysis; type: ADME, Microsome; settings: read-out: Stability
In short: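 Incubation with rat liver microsomes, measuring compound remaining after 60 minutes.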

[12] = biological target: T4, Peroxisome proliferator-activated receptor gamma; experiment: Partial agonist activity at recombinant N-terminal GFP-fused PPARgamma LBD (unknown origin) assessed as increase in biotinylated-CBP peptide recruitment measured after 2 hrs by HTRF assay
In short: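 Cell-free HTRF assay of CBP coactivator recruitment to recombinant PPARγ protein.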

[13] = biological target: T4, Peroxisome proliferator-activated receptor gamma; experiment: Partial agonist activity at recombinant N-terminal GFP-fused PPARgamma LBD (unknown origin) assessed as increase in biotinylated-SRC1 peptide recruitment measured after 2 hrs by HTRF assay
[14] = Partial agonist activity at recombinant PPARgamma LBD/N-terminal GFP-fused RXRalpha mutant LBD (unknown origin) assessed as increase in biotinylated-CBP peptide recruitment measured after 2 hrs by HTRF assay; set-up: species or system Homo sapiens
In short: (§2)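 Cell-free HTRF assay of coactivator peptide recruitment (CBP or SRC-1) to the recombinant PPARγ:RXRα heterodimer.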

[15] = Partial agonist activity at recombinant PPARgamma LBD/N-terminal GFP-fused RXRalpha mutant LBD (unknown origin) assessed as increase in biotinylated-SRC1 peptide recruitment measured after 2 hrs by HTRF assay; set-up: species or system Homo sapiens; in short: as §2
[16] = biological target: T5, Peroxisome proliferator-activated receptor gamma (Homo sapiens); experiment: Selective modulation of PPARgamma in human HepG2 cells assessed as induction of adiponectin mRNA expression at 1 uM measured after 12 hrs by qPCR analysis; type: cell-based
In short: (§3)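 HepG2 cells were incubated with test compound at 1 µM. mRNA of the PPARγ target genes adiponectin and ANGPTL4 was quantified. Mean±S.E.M., n≥3.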

[17] = biological target: T4, Peroxisome proliferator-activated receptor gamma; experiment: Selective modulation of PPARgamma in human HepG2 cells assessed as induction of ANGPTL4 mRNA expression at 1 uM measured after 12 hrs by qPCR analysis; type: cell-based; settings: hepg2, 12 h; in short: as §3
NHDF [18] = experiment: (§4) Induction of adipogenesis in NHDF assessed as reduction in fibroblast differentiation into matured adipocytes at 0.2 to 20 uM administered on day 3 of differentiation 1 and day 5 of differentiation 2 followed by media refreshment at 2 days interval up to 13 days and measured on day 14 by Oil red O staining based light microscopic analysis; type: cell-based; settings: human
In short: (§5)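 Primary human fibroblasts (NHDF) were differentiated to mature adipocytes and treated with ligand or DMSO; the test compound was used at 0.2, 2 and 20 µM and the reference at 2 µM. Lipid accumulation was read by Oil Red O staining, with four replicates.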

NHDF [19] = experiment: as §4, with “2” for “0.2 to 20”; type: cell-based; settings: human; in short: as §5

Chain of Retinoid X receptor (Homo sapiens) (P19793 whole entry, looked up): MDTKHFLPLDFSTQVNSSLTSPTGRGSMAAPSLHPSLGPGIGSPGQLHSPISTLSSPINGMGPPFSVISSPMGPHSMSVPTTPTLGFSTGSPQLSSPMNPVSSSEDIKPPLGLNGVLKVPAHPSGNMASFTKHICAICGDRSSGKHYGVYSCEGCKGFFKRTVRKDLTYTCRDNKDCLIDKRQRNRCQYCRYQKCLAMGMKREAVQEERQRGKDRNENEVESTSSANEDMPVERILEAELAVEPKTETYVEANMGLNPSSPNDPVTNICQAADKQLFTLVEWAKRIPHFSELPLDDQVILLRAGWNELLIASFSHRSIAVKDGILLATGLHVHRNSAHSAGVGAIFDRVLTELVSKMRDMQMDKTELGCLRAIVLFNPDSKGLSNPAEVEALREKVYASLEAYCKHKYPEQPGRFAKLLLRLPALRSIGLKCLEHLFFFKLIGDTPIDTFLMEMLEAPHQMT
Chain of Retinoid X receptor (Homo sapiens) (P28702 whole entry, looked up): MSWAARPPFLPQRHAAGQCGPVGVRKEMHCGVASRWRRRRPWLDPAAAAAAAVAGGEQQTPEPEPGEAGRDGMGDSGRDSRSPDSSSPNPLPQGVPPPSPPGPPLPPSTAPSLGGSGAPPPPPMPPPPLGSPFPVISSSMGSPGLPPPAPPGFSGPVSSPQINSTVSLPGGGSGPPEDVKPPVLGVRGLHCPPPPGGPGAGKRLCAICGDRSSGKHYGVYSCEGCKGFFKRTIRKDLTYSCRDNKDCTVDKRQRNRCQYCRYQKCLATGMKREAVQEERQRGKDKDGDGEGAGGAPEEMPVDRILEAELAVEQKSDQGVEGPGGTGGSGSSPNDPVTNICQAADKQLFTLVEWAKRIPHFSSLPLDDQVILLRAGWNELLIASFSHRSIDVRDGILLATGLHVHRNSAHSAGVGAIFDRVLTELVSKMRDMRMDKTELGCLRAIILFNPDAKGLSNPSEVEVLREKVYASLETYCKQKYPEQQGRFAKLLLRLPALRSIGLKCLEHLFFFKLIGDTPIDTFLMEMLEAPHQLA
Chain of Retinoid X receptor (Homo sapiens) (P48443 whole entry, looked up): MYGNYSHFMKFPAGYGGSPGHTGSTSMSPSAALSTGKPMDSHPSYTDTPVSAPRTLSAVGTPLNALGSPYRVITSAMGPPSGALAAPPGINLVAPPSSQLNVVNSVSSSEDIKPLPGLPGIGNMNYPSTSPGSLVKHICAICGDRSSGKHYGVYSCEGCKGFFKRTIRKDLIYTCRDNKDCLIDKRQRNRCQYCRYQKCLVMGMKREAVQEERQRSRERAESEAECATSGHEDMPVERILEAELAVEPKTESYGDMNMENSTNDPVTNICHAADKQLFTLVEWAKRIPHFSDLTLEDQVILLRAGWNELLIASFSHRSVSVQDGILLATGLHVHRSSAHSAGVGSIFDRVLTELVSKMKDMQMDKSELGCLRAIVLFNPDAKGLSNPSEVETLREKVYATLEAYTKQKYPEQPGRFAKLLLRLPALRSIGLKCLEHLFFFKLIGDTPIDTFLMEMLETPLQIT
Chain of Retinoic acid receptor (Homo sapiens) (P10276 whole entry, looked up): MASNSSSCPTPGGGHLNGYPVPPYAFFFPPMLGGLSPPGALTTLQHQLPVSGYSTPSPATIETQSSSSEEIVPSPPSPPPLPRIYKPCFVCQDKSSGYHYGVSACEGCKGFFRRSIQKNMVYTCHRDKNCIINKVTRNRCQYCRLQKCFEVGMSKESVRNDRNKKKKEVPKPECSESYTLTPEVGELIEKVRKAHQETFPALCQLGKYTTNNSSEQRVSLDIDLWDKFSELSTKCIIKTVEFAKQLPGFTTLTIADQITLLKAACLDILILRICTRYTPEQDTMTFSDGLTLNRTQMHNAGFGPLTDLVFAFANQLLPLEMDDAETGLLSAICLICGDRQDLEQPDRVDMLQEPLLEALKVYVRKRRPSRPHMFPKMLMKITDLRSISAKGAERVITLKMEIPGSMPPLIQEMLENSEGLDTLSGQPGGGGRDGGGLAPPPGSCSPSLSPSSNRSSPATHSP
Chain of Retinoic acid receptor (Homo sapiens) (P10826 whole entry, looked up): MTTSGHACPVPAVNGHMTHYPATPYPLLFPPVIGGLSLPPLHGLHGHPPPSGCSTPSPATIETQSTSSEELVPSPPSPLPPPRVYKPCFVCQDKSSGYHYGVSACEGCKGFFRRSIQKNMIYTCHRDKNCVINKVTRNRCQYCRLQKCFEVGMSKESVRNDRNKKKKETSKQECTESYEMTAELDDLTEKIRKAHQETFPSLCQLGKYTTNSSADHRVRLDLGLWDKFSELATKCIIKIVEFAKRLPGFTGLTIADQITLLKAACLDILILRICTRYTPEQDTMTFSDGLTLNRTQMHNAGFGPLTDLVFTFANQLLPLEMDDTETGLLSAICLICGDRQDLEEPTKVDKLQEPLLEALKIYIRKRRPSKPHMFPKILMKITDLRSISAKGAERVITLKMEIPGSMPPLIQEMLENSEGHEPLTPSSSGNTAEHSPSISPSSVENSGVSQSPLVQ
Chain of Retinoic acid receptor (Homo sapiens) (P13631 whole entry, looked up): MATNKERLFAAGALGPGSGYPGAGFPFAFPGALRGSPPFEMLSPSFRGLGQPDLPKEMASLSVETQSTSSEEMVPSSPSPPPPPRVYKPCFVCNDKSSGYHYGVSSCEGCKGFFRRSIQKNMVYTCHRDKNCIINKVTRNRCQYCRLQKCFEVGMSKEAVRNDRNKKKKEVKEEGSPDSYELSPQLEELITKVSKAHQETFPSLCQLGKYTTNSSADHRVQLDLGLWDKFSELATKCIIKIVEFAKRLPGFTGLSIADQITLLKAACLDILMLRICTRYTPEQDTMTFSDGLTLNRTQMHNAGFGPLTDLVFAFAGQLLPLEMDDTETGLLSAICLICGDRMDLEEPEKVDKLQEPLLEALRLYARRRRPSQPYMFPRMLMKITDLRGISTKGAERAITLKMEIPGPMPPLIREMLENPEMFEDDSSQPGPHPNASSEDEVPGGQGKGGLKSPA

Row | Structure (SMILES) | EC50 [1] [nM] | EC50 [2] [nM] | max activation [3] [%] | EC50 [4] [nM] | max activation [5] [%] | max activation [6] [%] | Activity [7] | Activity [8] | Activity [9] | Activity [10] | remaining at 1 h, 10 µM [11] [%] | EC50 [12] [nM] | EC50 [13] [nM] | EC50 [14] [nM] | EC50 [15] [nM] | Activity [16] | Activity [17] | Activity (NHDF [18]) | Activity (NHDF [19])
1 | CCCCCCC(Sc1nc2ccc(NS(=O)(=O)c3ccc(Cl)cc3Cl)cc2s1)C(=O)O (configuration not stated) | 400 | 500 | 29 | 2.2 | 67 | 12 | inactive | inactive | inactive | inactive | 80 | 197 | 107 | 437 | 887 | Active | Not Active | Non-Toxic | –
2 | CN(CCOc1ccc(CC2SC(=O)NC2=O)cc1)c1ccccn1 (configuration not stated) [ROSIGLITAZONE] | – | – | – | – | – | – | – | – | – | – | – | – | – | 121 | 116 | Active | – | – | Toxic
